Published values of several laboratories.
Each line is one published result; the experiments were not run side by side.
Target: Testis-specific serine/threonine-protein kinase 3 (TSSK3, Homo sapiens, UniProt Q96PN8)
One construct used (Q96PN8 1-268): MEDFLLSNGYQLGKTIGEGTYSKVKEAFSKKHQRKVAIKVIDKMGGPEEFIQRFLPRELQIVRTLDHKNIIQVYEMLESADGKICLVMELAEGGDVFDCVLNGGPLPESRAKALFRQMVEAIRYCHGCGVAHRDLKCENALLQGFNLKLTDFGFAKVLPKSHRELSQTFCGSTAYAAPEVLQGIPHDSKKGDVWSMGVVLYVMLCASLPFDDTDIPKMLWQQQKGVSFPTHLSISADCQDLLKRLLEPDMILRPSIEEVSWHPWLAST

FC(F)(F)Oc1cccc(-c2cnc3ccc(-c4ccncc4)nn23)c1
remaining binding (binding; competition with immobilised ligand; 5 µM): 91%

COc1cnc(Nc2cccc(S(N)(=O)=O)c2)nc1N1CCN(c2ccccc2)C(=O)C1
remaining binding (binding; competition with immobilised ligand; 1 µM): 90%

N[C@@H]1CCN(c2nccc(-c3cnn4ncccc34)n2)C1
remaining binding (binding; 1 µM): 100%

CCCCN(CCCC)C(=O)CN1C[C@H](c2cc(OC)c3c(c2)OCO3)[C@@H](C(=O)O)[C@@H]1CC(C)(C)CCC
remaining binding (cell-free assay; competition with immobilised ligand; 1 µM): 100%

C[C@@H]1CCN(c2nccc(-c3cnn4ncccc34)n2)C1
remaining binding (binding; 1 µM): 78%

COc1cnc(Nc2cccc(S(N)(=O)=O)c2)nc1N1CCN(c2ccccc2)CC1
remaining binding (binding; competition with immobilised ligand; 1 µM): 97%

CN(C)c1nccc(-c2cnn3ncccc23)n1
remaining binding (binding; 1 µM): 100%

C[C@H](c1ccc(F)cc1)N(Cc1cccc(C(=O)O)c1)C(=O)c1cnc2ccccc2c1
remaining binding (cell-free assay; competition with immobilised ligand; 1 µM): 64%

c1cncc(-c2cccc(Nc3nccc(NC4CCCCC4)n3)c2)c1
remaining binding (binding; competition with immobilised ligand; 10 µM): 86%

CC1=C(C#N)[C@@H](c2ccc3[nH]nc(C)c3c2)C(C#N)=C(c2ccc(Cl)cc2)N1
remaining binding (cell-free assay; competition with immobilised ligand; 1 µM): 100%

Cc1cnc(Nc2ccc(C(=O)N3CCC(N4CCCC4)CC3)cc2)nc1-c1cc2ccccc2s1
remaining binding (binding; competition with immobilised ligand; 1 µM): 84%

O=C(Nc1c[nH]nc1C(=O)NC1CCNCC1)c1cc(F)cc(F)c1
remaining binding (binding; competition with immobilised ligand; 1 µM): 100%

CCS(=O)(=O)c1cc2cc(C[C@](O)(CC(C)(C)c3ccc(F)cc3C(N)=O)C(F)(F)F)[nH]c2cn1
remaining binding (cell-free assay; competition with immobilised ligand; 1 µM): 100%

CN(CCCC(F)(F)F)c1nccc(-c2cnn3ncccc23)n1
remaining binding (binding; 1 µM): 85%

O=C(c1ccc(Nc2ncc(Cl)c(-c3cc4ccccc4s3)n2)cc1)N1CCC(N2CCCC2)CC1
remaining binding (binding; competition with immobilised ligand; 1 µM): 85%

COc1ccnn2ncc(-c3ccnc(N(C)C)n3)c12
remaining binding (binding; 1 µM): 100%

O=C(Nc1cnc(Oc2ccc(F)cc2)nc1)N1CCc2ncccc2[C@@H]1c1ccc(F)cc1
remaining binding (cell-free assay; competition with immobilised ligand; 1 µM): 86%

O=C(NCCCN1CCOCC1)c1ccc(Nc2nccc(-c3cc4ccccc4s3)n2)cc1
remaining binding (binding; competition with immobilised ligand; 1 µM): 79%

Nc1ncc2c(n1)-c1c([nH]c3ccc(C#CC4CC4)cc13)CCCC2
remaining binding (binding; competition with immobilised ligand; 1 µM): 70%

COc1cc(-c2cn(C3CCc4c(F)cccc4N(CC(F)(F)F)C3=O)nn2)ccc1-n1cnc(C)c1 (stereo not drawn)
remaining binding (cell-free assay; competition with immobilised ligand; 1 µM): 97%

CN(C)c1ncc(F)c(-c2cnn3ncccc23)n1
remaining binding (binding; 1 µM): 99%
